From ChEMBL document CHEMBL3297713, “Discovery, optimization, and biological evaluation of 5-(2-(trifluoromethyl)phenyl)indazoles as a novel class of transient receptor potential A1 (TRPA1) antagonists” (J Med Chem, 2014)
One block for each molecule: values may come before it.

Columns and labels:
[1] = Clearance in Wistar rat at 1 mg/kg, iv; format: ADME, organism-based; design: dose 1 mg/kg, route intravenous; details: in vivo
In short: (§1)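 Wistar rats given 1 mg/kg i.v. as a solution in 75% PEG200/25% D5W.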

CHO-K1 [2] = test: Selectivity ratio of IC50 for human TRPM8 expressed in CHOK1 cells to IC50 for human TRPA1 expressed in CHO-TREX cells; format: cell-based
In short: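 FLIPR calcium-flux antagonist assays with Fluo4-AM loading (90 min, room temperature) in HBSS/20 mM HEPES/2.5 mM probenecid/0.1% BSA. Compound added 10 min before agonist at EC80: 40 µM menthol for CHO-K1 hTRPM8; for tetracycline-induced (0.5 µg/mL) CHO-TREX hTRPA1, 30 µM cinnamaldehyde, 2.5 µM AITC or 5 nM dibenzoxazepine carboxamide. Response is maximum minus minimum. IC50s come from sigmoidal fits of triplicate means.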

[3] = target: T1, Transient receptor potential cation channel subfamily A member 1 (Homo sapiens, UniProt O75762); test: Antagonist activity at human TRPA1 expressed in CHO-TREX cells assessed as inhibition of cinnamaldehyde-induced calcium flux incubated 10 mins prior to cinnamaldehyde addition by FLIPR assay relative to control; format: cell-based
In short: (§2)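 TRPA1-expressing CHO-TREX cells, channel expression induced with tetracycline (0.5 µg/mL human, 1 µg/mL mouse or rat). Cells loaded with Fluo4-AM for 90 min at room temperature, washed, then test agent added in HBSS/20 mM HEPES/2.5 mM probenecid/0.1% BSA. Agonist added 10 min later at EC80: human cinnamaldehyde 30 µM, AITC 2.5 µM, dibenzoxazepine-carboxamide 5 nM; rat and mouse cinnamaldehyde 40 µM. FLIPR calcium flux; mean of triplicates fitted to sigmoidal dose-response curves.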

[4] = target: Transient receptor potential cation channel subfamily M member 8 (Homo sapiens, UniProt Q7Z2W7); test: Antagonist activity at human TRPM8 expressed in CHOK1 cells assessed as inhibition of menthol-induced calcium flux incubated 10 mins prior to menthol addition by FLIPR assay relative to control; format: cell-based, CHO-K1
[5] = AUC in Wistar rat at 10 mg/kg, po; format: ADME, organism-based; design: dose 10 mg/kg, route oral; details: plasma
In short: (§3)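 Male Wistar rats dosed orally at 10 mg/kg as a suspension in 0.5% methylcellulose/0.5% Tween80.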

[6] = Oral bioavailability in Wistar rat at 10 mg/kg; format: ADME, organism-based; details: in vivo; in short: as §3
[7] = target: Transient receptor potential cation channel subfamily V member 1 (Homo sapiens, UniProt Q8NER1); test: Antagonist activity at human TRPV1 expressed in CHOK1 cells assessed as inhibition of capsaicin-induced calcium flux incubated 10 mins prior to capsaicin addition by FLIPR assay relative to control; format: cell-based, CHO-K1
CHO-K1 [8] = test: Selectivity ratio of IC50 for human TRPV1 expressed in CHOK1 cells to IC50 for human TRPA1 expressed in CHO-TREX cells; format: cell-based
In short: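 Stable hTRPV1 CHO-K1 and tetracycline-induced (0.5 µg/mL) hTRPA1 CHO-TREX cells were loaded with Fluo4-AM for 90 min at room temperature and read on FLIPR. Antagonist preincubation was 10 min before EC80 agonist: capsaicin 40 nM (TRPV1); cinnamaldehyde 30 µM, AITC 2.5 µM or dibenzoxazepine carboxamide 5 nM (TRPA1). Buffer contained probenecid and BSA. IC50s were fitted from triplicate means of max−min calcium signal.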

[9] = Cmax in Wistar rat at 10 mg/kg, po; format: ADME, organism-based; design: dose 10 mg/kg, route oral; details: in vivo; in short: as §3
[10] = Half life in Wistar rat at 1 mg/kg, iv; format: ADME, organism-based; design: dose 1 mg/kg, route intravenous; details: in vivo; in short: as §1
[11] = target: T2, Transient receptor potential cation channel subfamily V member 3 (Homo sapiens, UniProt Q8NET8); test: (§4) Antagonist activity at human TRPV3 expressed in CHOK1 cells assessed as inhibition of 2-APB-induced calcium flux incubated 10 mins prior to 2-APB addition by FLIPR assay relative to control; format: cell-based, CHO-K1
T2 sequence (Q8NET8 whole entry): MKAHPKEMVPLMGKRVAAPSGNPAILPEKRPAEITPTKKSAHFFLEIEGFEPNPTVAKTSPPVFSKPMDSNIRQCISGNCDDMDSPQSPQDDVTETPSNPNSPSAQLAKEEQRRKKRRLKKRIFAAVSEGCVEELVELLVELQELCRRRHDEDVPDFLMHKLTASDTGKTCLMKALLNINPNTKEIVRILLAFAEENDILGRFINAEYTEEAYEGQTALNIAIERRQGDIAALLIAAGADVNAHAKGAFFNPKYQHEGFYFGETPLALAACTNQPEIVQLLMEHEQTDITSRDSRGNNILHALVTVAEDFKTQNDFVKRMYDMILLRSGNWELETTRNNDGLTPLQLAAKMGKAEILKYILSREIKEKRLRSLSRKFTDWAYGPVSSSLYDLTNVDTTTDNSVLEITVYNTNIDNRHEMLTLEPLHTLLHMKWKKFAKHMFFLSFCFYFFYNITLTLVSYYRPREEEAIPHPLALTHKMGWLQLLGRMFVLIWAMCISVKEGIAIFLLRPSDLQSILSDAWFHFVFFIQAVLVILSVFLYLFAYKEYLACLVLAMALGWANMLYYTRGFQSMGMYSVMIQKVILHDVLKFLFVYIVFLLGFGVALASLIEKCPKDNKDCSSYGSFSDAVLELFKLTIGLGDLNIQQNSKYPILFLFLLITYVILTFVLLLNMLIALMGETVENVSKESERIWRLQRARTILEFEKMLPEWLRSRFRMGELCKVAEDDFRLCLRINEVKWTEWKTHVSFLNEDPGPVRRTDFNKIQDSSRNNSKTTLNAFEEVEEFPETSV

[12] = target: T3, Transient receptor potential cation channel subfamily V member 3 (Homo sapiens) (UniProt Q8NET8); test: as §4; format: cell-based; design: concentration or dose not given beside the values; details: CHO-K1
T3 sequence (whole entry): T2 sequence (Q8NET8 whole entry)

[13] = target: Transient receptor potential cation channel subfamily A member 1 (Rattus norvegicus) (UniProt Q6RI86); test: (§5) Antagonist activity at rat TRPA1 expressed in CHO-TREX cells assessed as inhibition of cinnamaldehyde-induced calcium flux incubated 10 mins prior to cinnamaldehyde addition by FLIPR assay relative to control; format: cell-based; design: concentration or dose not given beside the values; in short: as §2
[14] = target: Transient receptor potential cation channel subfamily A member 1 (Rattus norvegicus, UniProt Q6RI86); test: as §5; format: cell-based; in short: as §2
[15] = Tmax in Wistar rat at 10 mg/kg, po; format: ADME, organism-based; design: dose 10 mg/kg, route oral; details: in vivo; in short: as §3
[16] = target: Transient receptor potential cation channel subfamily A member 1 (Mus musculus) (UniProt Q8BLA8); test: (§6) Antagonist activity at mouse TRPA1 expressed in CHO-TREX cells assessed as inhibition of cinnamaldehyde-induced calcium flux incubated 10 mins prior to cinnamaldehyde addition by FLIPR assay relative to control; format: cell-based; design: concentration or dose not given beside the values; in short: as §2
[17] = target: Transient receptor potential cation channel subfamily A member 1 (Mus musculus, UniProt Q8BLA8); test: as §6; format: cell-based; in short: as §2
[18] = Volume of distribution at steady state in Wistar rat at 1 mg/kg, iv; format: ADME, organism-based; design: dose 1 mg/kg, route intravenous; details: in vivo, read-out: Vdss; in short: as §1
CHO-K1 [19] = test: Selectivity ratio of IC50 for human TRPV3 expressed in CHOK1 cells to IC50 for human TRPA1 expressed in CHO-TREX cells; format: cell-based
In short: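 Calcium influx was measured by FLIPR in Fluo4-AM-loaded cells: hTRPV3 CHO-K1 challenged with 40 µM 2-APB, and hTRPA1 CHO-TREX (0.5 µg/mL tetracycline) challenged with 30 µM cinnamaldehyde, 2.5 µM AITC or 5 nM dibenzoxazepine carboxamide, all at EC80. Compounds were added 10 min ahead of agonist in HEPES-buffered HBSS with probenecid. Sigmoidal curves were fitted to triplicate means.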

[20] = target: T1, Transient receptor potential cation channel subfamily A member 1; test: Antagonist activity at TRPA1 (unknown origin)
In short: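 TRPA1 expressed in CHO-TREX cells, induced with tetracycline (0.5 µg/mL for human, 1 µg/mL for mouse or rat). Cells loaded with Fluo4-AM for 90 min at room temperature, then washed. Antagonist added 10 min before an EC80 agonist in HBSS/20 mM HEPES, 2.5 mM probenecid, 0.1% BSA. Calcium flux read by FLIPR. IC50 taken from sigmoidal curves of triplicate means.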

T1 sequence (O75762 whole entry): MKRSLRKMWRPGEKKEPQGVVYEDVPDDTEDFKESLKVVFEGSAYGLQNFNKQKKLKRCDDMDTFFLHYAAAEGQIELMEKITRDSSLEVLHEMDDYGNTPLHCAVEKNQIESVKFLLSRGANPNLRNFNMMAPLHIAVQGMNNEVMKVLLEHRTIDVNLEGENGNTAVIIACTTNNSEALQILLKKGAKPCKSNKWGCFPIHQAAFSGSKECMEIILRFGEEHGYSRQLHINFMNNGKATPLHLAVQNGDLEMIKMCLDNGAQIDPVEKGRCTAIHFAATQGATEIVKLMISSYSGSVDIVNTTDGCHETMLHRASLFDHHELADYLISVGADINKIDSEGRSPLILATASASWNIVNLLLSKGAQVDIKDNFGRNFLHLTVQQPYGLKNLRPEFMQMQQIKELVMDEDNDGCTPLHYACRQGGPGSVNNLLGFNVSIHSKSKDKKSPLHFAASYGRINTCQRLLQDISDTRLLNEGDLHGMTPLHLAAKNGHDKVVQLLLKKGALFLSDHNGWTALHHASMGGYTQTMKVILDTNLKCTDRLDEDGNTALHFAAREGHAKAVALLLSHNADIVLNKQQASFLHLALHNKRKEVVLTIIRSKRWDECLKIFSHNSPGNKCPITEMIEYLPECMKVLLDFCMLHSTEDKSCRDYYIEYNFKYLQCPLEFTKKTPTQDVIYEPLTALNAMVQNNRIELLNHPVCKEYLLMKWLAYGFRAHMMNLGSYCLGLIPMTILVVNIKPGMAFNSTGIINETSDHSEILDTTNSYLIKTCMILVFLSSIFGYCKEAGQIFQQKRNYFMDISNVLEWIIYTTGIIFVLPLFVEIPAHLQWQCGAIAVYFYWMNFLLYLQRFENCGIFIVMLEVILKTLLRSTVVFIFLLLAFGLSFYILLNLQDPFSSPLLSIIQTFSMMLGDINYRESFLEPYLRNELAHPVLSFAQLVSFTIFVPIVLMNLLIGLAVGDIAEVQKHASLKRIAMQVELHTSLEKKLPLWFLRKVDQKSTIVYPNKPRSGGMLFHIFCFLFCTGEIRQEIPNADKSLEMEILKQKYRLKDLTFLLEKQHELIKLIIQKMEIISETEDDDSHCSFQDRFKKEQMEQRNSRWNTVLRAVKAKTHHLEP
Sequence of Transient receptor potential cation channel subfamily V member 1 (Q8NER1 whole entry): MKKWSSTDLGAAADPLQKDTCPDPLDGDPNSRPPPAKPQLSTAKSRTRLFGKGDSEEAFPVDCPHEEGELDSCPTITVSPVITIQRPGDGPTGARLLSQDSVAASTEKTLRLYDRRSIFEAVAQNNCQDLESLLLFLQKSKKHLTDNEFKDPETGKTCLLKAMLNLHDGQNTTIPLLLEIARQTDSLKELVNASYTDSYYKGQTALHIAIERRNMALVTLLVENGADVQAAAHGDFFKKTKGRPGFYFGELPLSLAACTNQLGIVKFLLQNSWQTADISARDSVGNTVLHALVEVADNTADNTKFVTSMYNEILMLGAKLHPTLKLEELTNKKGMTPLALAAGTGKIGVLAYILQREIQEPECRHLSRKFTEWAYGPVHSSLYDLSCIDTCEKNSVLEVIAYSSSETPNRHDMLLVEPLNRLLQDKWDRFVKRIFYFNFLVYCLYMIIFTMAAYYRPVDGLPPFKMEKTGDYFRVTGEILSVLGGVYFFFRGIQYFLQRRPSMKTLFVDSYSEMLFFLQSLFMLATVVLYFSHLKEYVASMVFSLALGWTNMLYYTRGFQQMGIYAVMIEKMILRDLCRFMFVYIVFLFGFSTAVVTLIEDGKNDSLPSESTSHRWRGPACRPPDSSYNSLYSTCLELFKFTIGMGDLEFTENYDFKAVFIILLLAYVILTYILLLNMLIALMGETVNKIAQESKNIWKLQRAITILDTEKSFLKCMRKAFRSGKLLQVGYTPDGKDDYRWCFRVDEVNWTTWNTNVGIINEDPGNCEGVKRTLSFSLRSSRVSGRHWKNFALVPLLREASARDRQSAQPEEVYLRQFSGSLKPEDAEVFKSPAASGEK
Sequence of Transient receptor potential cation channel subfamily A member 1 (Rattus norvegicus, UniProt Q6RI86) (Q6RI86 whole entry): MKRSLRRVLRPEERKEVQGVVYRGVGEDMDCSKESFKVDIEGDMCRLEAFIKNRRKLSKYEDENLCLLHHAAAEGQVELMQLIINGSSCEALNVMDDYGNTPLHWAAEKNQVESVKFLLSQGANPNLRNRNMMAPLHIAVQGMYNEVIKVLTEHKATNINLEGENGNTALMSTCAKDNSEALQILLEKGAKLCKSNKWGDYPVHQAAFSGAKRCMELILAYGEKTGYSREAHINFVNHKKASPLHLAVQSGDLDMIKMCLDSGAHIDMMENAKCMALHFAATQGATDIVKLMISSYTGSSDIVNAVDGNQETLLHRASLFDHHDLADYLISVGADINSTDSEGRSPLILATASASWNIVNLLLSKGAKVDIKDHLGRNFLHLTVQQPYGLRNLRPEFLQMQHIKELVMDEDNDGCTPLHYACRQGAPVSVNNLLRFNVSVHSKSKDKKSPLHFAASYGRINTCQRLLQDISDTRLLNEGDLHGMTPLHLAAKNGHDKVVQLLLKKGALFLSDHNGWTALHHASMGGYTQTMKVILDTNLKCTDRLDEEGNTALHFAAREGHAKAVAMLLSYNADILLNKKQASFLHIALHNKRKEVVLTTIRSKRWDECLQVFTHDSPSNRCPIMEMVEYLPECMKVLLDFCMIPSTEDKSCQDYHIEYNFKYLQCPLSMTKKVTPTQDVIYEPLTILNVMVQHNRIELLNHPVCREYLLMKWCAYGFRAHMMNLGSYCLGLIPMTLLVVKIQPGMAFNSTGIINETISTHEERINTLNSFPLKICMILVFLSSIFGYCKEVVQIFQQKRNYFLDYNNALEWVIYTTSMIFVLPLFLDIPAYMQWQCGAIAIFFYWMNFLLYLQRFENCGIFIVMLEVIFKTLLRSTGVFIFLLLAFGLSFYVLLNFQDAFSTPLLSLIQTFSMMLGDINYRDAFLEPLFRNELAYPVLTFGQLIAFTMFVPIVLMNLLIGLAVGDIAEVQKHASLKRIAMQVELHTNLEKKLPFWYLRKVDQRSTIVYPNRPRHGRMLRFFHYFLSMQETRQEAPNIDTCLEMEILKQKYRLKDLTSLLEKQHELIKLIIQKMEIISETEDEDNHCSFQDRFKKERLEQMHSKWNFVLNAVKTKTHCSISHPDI
Sequence of Transient receptor potential cation channel subfamily A member 1 (Rattus norvegicus) (Q6RI86 whole entry): as above
Sequence of Transient receptor potential cation channel subfamily A member 1 (Mus musculus, UniProt Q8BLA8) (Q8BLA8 whole entry): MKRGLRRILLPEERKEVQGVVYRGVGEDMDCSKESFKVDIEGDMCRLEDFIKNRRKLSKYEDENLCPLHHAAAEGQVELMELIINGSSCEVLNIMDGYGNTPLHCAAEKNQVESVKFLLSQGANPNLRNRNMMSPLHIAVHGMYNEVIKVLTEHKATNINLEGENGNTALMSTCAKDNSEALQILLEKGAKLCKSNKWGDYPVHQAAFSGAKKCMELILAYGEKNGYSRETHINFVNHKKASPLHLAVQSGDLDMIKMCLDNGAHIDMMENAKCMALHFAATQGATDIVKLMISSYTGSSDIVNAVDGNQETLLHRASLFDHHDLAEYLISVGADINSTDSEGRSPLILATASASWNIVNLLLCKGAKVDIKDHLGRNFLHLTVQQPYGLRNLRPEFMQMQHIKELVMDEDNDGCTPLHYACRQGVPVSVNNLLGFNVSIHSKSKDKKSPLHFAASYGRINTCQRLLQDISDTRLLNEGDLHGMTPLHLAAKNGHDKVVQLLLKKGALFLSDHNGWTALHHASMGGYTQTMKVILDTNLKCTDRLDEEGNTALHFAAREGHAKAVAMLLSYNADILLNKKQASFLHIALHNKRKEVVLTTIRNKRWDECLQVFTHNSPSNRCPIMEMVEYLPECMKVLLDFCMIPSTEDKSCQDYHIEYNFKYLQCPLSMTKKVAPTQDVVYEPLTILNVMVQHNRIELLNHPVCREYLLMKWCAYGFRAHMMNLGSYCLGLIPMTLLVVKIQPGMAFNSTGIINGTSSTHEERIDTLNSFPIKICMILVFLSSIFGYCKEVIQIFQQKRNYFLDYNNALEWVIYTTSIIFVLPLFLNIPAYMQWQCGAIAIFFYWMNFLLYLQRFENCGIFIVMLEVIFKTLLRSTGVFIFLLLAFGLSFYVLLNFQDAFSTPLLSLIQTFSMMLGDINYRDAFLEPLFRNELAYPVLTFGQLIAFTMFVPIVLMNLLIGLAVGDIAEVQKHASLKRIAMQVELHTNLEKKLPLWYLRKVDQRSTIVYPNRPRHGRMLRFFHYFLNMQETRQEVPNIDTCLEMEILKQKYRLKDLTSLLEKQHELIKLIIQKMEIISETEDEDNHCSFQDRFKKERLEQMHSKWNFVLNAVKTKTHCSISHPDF
Sequence of Transient receptor potential cation channel subfamily A member 1 (Mus musculus) (Q8BLA8 whole entry): as above

clearance [1]: 35.5 mL/min/kg
IC50 [3]: 26 nM
inhibition [3]: 98%
IC50 [4]: 10.9 µM
inhibition ([4]; CHO-K1): 100%
AUC [5]: 8.2 µM·h
bioavailability [6]: 50%
IC50 [7]: > 30 µM
inhibition ([7]; CHO-K1): 35%
Cmax [9]: 2000 nM
half-life [10]: 396 min
IC50 [11]: > 30 µM
inhibition [12]: 35%
inhibition [13]: 99%
IC50 [14]: 99 nM
Tmax [15]: 48 min
inhibition [16]: 100%
IC50 [17]: 161 nM
Vd [18]: 3.6 L/kg
Structure (SMILES): COc1cc2[nH]ncc2cc1-c1ccccc1C(F)(F)F
Ratio IC50 (CHO-K1 [2]): > 100
Ratio IC50 (CHO-K1 [8]): > 100
Ratio IC50 (CHO-K1 [19]): > 100

IC50 [20]: 2300 nM
Structure (SMILES): CC(C)c1ccc(NC(=O)Cn2cnc3c2c(=O)n(C)c(=O)n3C)cc1
